21 compounds from ChEMBL document CHEMBL1764975, “A new DNA gyrase inhibitor subclass of the cyclothialidine family based on a bicyclic dilactam-lactone scaffold. Synthesis and antibacterial properties” (J Med Chem, 2011) can be followed below.

Each structure is given as a SMILES string. Values after ≈ are worked out from the molar mass of the structure shown.

Assay [1] concerns Staphylococcus aureus. Nature of the assay: Antimicrobial activity against multidrug-resistant Staphylococcus aureus after 18 hrs by agar dilution method. The format is functional. The gist of the method:
(§1)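 Agar dilution on Mueller-Hinton agar, inoculum 10⁴ CFU/spot, against panels of multiresistant clinical strains (S. aureus 11, E. faecalis 16, E. faecium 23). MIC_50/90 in μg/mL taken as the minimum concentration inhibiting at least 50% or 90% of the strains tested.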
For orientation: In agar dilution the substance is mixed into plates at graded concentrations.

In assay [2] the test system is Enterococcus faecalis. Nature of the assay: Antimicrobial activity against multidrug-resistant Enterococcus faecalis after 18 hrs by agar dilution method. It is filed as functional. In short, it runs like this: as §1
Assay [3] relates to Enterococcus faecium. Kind of assay: Antimicrobial activity against multidrug-resistant Enterococcus faecium after 18 hrs by agar dilution method. The format is functional. The gist of the method:
as §1

For assay [4], the system named is Escherichia coli. Kind of assay: Inhibition of Escherichia coli DNA gyrase A2B2 complex after 30 mins by supercoiling assay.
Assay [5] deals with Staphylococcus aureus. Nature of the assay: Antimicrobial activity against Staphylococcus aureus Smith after 18 hrs by agar dilution method. The format is functional. The gist of the method:
(§2)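 Agar dilution on Mueller-Hinton medium, inoculum 10⁴ CFU/spot; MIC is the minimum inhibitory concentration against the named strain.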

The subject of assay [6] is Staphylococcus aureus. Kind of assay: Antimicrobial activity against Staphylococcus aureus Smith infected in iv dosed septicaemia Swiss albino mouse model after 4 days. It is filed as functional. The following applies: 96 h. In short, it runs like this: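 Septicaemia model in mice infected with S. aureus Smith, compound given iv. In experiments with 0-1 survivors among 5-10 control mice, ED₅₀ (mg/kg) taken as lowest dose giving 3-5 survivors out of 5 infected mice.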

Assay [7] relates to Streptococcus pyogenes. Nature of the assay: Antimicrobial activity against Streptococcus pyogenes b15 after 18 hrs by agar dilution method. It is filed as functional. The following applies: b15, 18 h. The gist of the method: as §2
Assay [8] has as its system Escherichia coli. Kind of assay: Antimicrobial activity against Escherichia coli 25922 after 18 hrs by agar dilution method. It is filed as functional. The following applies: Escherichia coli, 25922, 18 h. The gist of the method: as §2
Assay [9] concerns Stenotrophomonas maltophilia. Nature of the assay: Antimicrobial activity against Xanthomonas maltophilia IAC 739 after 18 hrs by agar dilution method. The format is functional. The following applies: IAC 739, 18 h. In short, it runs like this:
as §2

By MIC50 is commonly meant an inhibitory concentration at the 50% level, which refers to growth in some studies and to a panel of isolates in others. For orientation: MIC90 means an inhibitory concentration at the 90% level, which refers to growth in some studies and to a panel of isolates in others. High values mean lower susceptibility, low ones higher susceptibility. Consider `C[C@@H](O)[C@H]1C(=O)N2C(C(=O)O)=C(SCCNC=N)C[C@H]12` [IMIPENEM ANHYDROUS], for which the MIC50 in [1] is 32 µg/mL (≈ 107 µM); in assay [2], 2 µg/mL (≈ 6.68 µM); in [3], 64 µg/mL (≈ 214 µM). Further, the MIC90 in assay [1] was 64 µg/mL (≈ 214 µM); in assay [2], 2 µg/mL (≈ 6.68 µM); in [3] it was more than 64 µg/mL.

Broadly, the MIC is the smallest concentration in the dilution series that meets the test's criterion for growth inhibition. A lower MIC goes with inhibition by little substance. Compound `COc1cc(O)c2c(c1Br)C(=O)OCCN(C(C)=O)CC(=O)N[C@H](c1nc(C)no1)CSC2` had an MNEC in [4] of 0.01 µg/mL. The MIC in assay [5] is 16 µg/mL (≈ 29.4 µM).

As to `COc1cc(O)c2c(c1C)C(=O)OC[C@@H](CO)CCC(=O)N[C@H](c1nc(C)no1)CSC2`, in assay [4], the MNEC turned out to be 0.1 µg/mL. In [5], this compound gave a minimal inhibitory concentration (MIC) of 64 µg/mL (≈ 137 µM).

For orientation: ED50 means the dose at which the effect has come halfway, by size or by number of responders. A high value points to weaker potency. Consider `COc1cc(O)c2c(c1Br)C(=O)O[C@H](C)C(=O)NCC(=S)N[C@H](c1nc(C)no1)CSC2`, for which the MNEC in assay [4] turned out to be 0.2 µg/mL. This compound also had an ED50 in assay [6] of more than 12.5 mg/kg. Also, the MIC in assay [5] is 0.5 µg/mL (≈ 0.917 µM).

In turn, `COC(=O)[C@@H]1CSCc2c(O)cc(OC)c(C)c2C(=O)OCCOCC(=S)N1` registered an MNEC in [4] of 0.1 µg/mL. In addition, in assay [5], the MIC turned out to be 2.37 µg/mL (≈ 5.52 µM).

Consider `COc1cc(O)c2c(c1Cl)C(=O)OCC(=O)NCC(=O)N[C@H](c1nc(C)no1)CSC2`, for which the MNEC in assay [4] was found to be 0.02 µg/mL. In assay [6], it took a dose of 25 mg/kg to reach the 50% effect level (ED50). In [5], this compound had an MIC of 8 µg/mL (≈ 17 µM).

Regarding `COc1cc(O)c2c(c1Br)C(=O)OCCCCC(=S)N[C@H](c1nc(CN)no1)CSC2.Cl`, in assay [4], the MNEC was determined as 0.05 µg/mL. This compound displayed an ED50 in assay [6] of 12.5 mg/kg. Moreover, it took 0.5 µg/mL to inhibit growth in assay [5] (MIC).

In the case of `CN[C@H](CC(C)C)C(=O)N[C@H]1C(=O)N[C@@H](CC(N)=O)C(=O)N[C@H]2C(=O)N[C@H]3C(=O)N[C@H](C(=O)N[C@H](C(=O)O)c4cc(O)cc(O)c4-c4cc3ccc4O)[C@H](O)c3ccc(c(Cl)c3)Oc3cc2cc(c3O[C@@H]2O[C@H](CO)[C@@H](O)[C@H](O)[C@H]2O[C@H]2C[C@](C)(N)[C@H](O)[C@H](C)O2)Oc2ccc(cc2Cl)[C@H]1O` [VANCOMYCIN], the figures for the MIC in assay [7], in [8] and in assay [9] were 1 µg/mL (≈ 0.69 µM), more than 64 µg/mL and more than 64 µg/mL, respectively. Further, the MIC50 amounted to 2 µg/mL (≈ 1.38 µM) in assay [1], 2 µg/mL (≈ 1.38 µM) in [2] and 256 µg/mL (≈ 177 µM) in [3]. Further, the MIC90 is 4 µg/mL (≈ 2.76 µM) in assay [1], 256 µg/mL (≈ 177 µM) in assay [2] and more than 256 µg/mL in assay [3]. Also, in [6], the 50% effective dose (ED50) worked out at 1.5 mg/kg.

With `COc1cc(O)c2c(c1Cl)C(=O)OCCCCC(=O)N[C@H](c1nc(C)no1)CSC2`, the MNEC in assay [4] was 0.005 µg/mL. For the same compound, in [6], the ED50 is more than 25 mg/kg. The same compound showed an MIC in assay [5] of 0.25 µg/mL (≈ 0.548 µM).

In turn, `COc1cc(O)c2c(c1C)C(=O)OCC(=S)NCC(=S)N[C@H](c1nc(C)no1)CSC2` showed an MNEC in assay [4] of 0.002 µg/mL. The same compound came in with an MIC in assay [5] of 0.5 µg/mL (≈ 1.04 µM).

As to `COCc1noc([C@@H]2CSCc3c(O)cc(OC)c(Br)c3C(=O)OCC(=O)NCC(=O)N2)n1`, in assay [4], the MNEC turned out to be 0.05 µg/mL. Inhibition of growth in [5] (MIC) required 8 µg/mL (≈ 14.7 µM).

`COc1cc(O)c2c(c1C)C(=O)OCCCCC(=S)N[C@H](c1nc(CO)no1)CSC2` came in with an MNEC in [4] of 0.001 µg/mL. The compound further yielded an ED50 in [6] of 25 mg/kg. In addition, in assay [5], it took 0.25 µg/mL (≈ 0.535 µM) to inhibit growth (MIC).

`COc1cc(O)c2c(c1Br)C(=O)OCCNCC(=O)N[C@H](c1nc(C)no1)CSC2.Cl` returned an MNEC in assay [4] of 0.01 µg/mL. For the same compound, in [6], the 50% effective dose (ED50) was 25 mg/kg. The MIC in assay [5] turned out to be 1 µg/mL.

In [1], `COc1cccc(OC)c1C(=O)N[C@@H]1C(=O)N2[C@@H]1SC(C)(C)[C@@H]2C(=O)O` [METHICILLIN] returned an MIC50 of 256 µg/mL (≈ 673 µM) and an MIC90 of more than 256 µg/mL.

For the compound `COc1cc(O)c2c(c1Br)C(=O)OCC(=S)NCC(=S)N[C@H](c1nc(C)no1)CSC2`, in assay [4], the MNEC is 0.2 µg/mL. The same compound showed an MIC in assay [5] of 1 µg/mL (≈ 1.83 µM).

`COc1cc(O)c2c(c1Br)C(=O)OCCNCC(=S)N[C@H](c1nc(C)no1)CSC2.Cl` came in with an MNEC in assay [4] of 0.1 µg/mL. The ED50 in assay [6] was more than 25 mg/kg. This compound also came in with an MIC in assay [5] of 0.5 µg/mL.

`COc1cc(O)c2c(c1Br)C(=O)OCC(=O)N(C)CC(=O)N[C@H](c1nc(C)no1)CSC2` displayed an MNEC in assay [4] of 0.05 µg/mL. In [6], the ED50 was more than 12.5 mg/kg. In assay [5], this compound displayed an MIC of 2 µg/mL (≈ 3.78 µM).

`COc1cc(O)c2c(c1Br)C(=O)OCCN(C(=O)C1CC1)CC(=O)N[C@H](c1nc(C)no1)CSC2`: the MNEC in assay [4] came to 0.1 µg/mL. Also, in assay [5], 8 µg/mL (≈ 14 µM) was the least that counted as inhibitory (MIC).

In the case of `COc1cc(O)c2c(c1Br)C(=O)OCC(=O)NCC(=O)N[C@H](c1nc(CNC(C)C)no1)CSC2.Cl`, the MNEC in [4] was 0.02 µg/mL. Moreover, the MIC in assay [5] was found to be 16 µg/mL.

`COc1cc(O)c2c(c1C)C(=O)OCC(=S)NCC(=O)N[C@H](c1nc(C)no1)CSC2` had an MNEC in assay [4] of 0.005 µg/mL. Moreover, the ED50 in [6] is more than 25 mg/kg. The compound also returned an MIC in [5] of 2 µg/mL (≈ 4.29 µM).

For the compound `COc1cc(O)c2c(c1Br)C(=O)OCC(=O)NCC(=O)N[C@H](c1nc(CO)no1)CSC2`, in assay [4], the MNEC turned out to be 0.02 µg/mL. Also, the lowest concentration to inhibit growth in [5] (MIC) was 32 µg/mL (≈ 60.2 µM).
